Experimental data: ChEMBL document CHEMBL1921732, “Alkaloids from the Chinese vine Gnetum montanum” (J Nat Prod, 2011)
pIC50: −log10 of the molar value. Activity calls are given as the source filed them. The rule behind the calls is not given here.

Legend:
Pseudomonas aeruginosa [1] = test: Antibacterial activity against Pseudomonas aeruginosa PAO1 assessed as growth inhibition at 350 uM; assay type: functional, organism-based
Staphylococcus aureus = test: Antibacterial activity against methicillin-resistant Staphylococcus aureus 01A1095 assessed as growth inhibition at 350 uM after 19 hrs; assay type: functional
Summary of the method: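 Strain 01A1095 optical-density viability assay in caMH broth at 1980 CFU/well. Compounds were in DMSO (final 1.75%) and added before the bacteria. Plates were incubated at 37°C until OD620 reached 0.7-0.8, cooled 30 min and read at 620 nm. Vehicle served as the uninhibited-growth control and ciprofloxacin at 500 µg/mL as the kill control in internal control wells.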

Pseudomonas aeruginosa [2] = test: Antibacterial activity against Pseudomonas aeruginosa PAO1; assay type: functional, organism-based
[3] = Selectivity ratio of antimicrobial activity for Pseudomonas aeruginosa PAO1 over methicillin-resistant Staphylococcus aureus 01A1095; assay type: functional
Pseudomonas aeruginosa [4] = test: Antibacterial activity against Pseudomonas aeruginosa PAO1 assessed as growth inhibition at 87.5 uM; assay type: functional; details: read-out: GI
Pseudomonas aeruginosa [5] = test: Antibacterial activity against Pseudomonas aeruginosa PAO1 assessed as growth inhibition at 175 uM; assay type: functional; details: read-out: GI

COc1cc2c(cc1O)C(Cc1ccc(O)cc1)[N+](C)(C)CC2 (racemic)
growth inhibition (GI) (Pseudomonas aeruginosa [1]): inactive
growth inhibition (GI) (Staphylococcus aureus): inactive

C[N+]1(C)CCc2cc(O)c(O)cc2C1Cc1ccc(O)c(O)c1 (racemic)
growth inhibition (GI) (Pseudomonas aeruginosa [1]): inactive
growth inhibition (GI) (Staphylococcus aureus): inactive

O=C([O-])C(F)(F)F.Oc1cc2c(cc1O)[C@@H]1c3ccc(O)c(O)c3C[C@H]3Cc4cc(O)c(O)cc4[N+]31CC2 (some centres undefined)
pIC50 (Pseudomonas aeruginosa [2]): 5.01
MIC (Pseudomonas aeruginosa [2]): 35 µM
inhibition of growth at 350 µM (Staphylococcus aureus; 01A1095, 19 h, read-out: GI): 55%
Selectivity ratio [3]: 36

COc1cc2c(cc1O)C(Cc1ccc(O)c(O)c1)[N+](C)(C)CC2 (racemic)
growth inhibition (GI) (Pseudomonas aeruginosa [1]): inactive
growth inhibition (GI) (Staphylococcus aureus): inactive

COc1cc2c3c(cc4cc(O)c(O)cc4c3c1O)[N+](C)(C)CC2
inhibition of growth at 87.5 µM (Pseudomonas aeruginosa [4]): 59%
growth inhibition (GI) (Staphylococcus aureus): inactive

COc1cc2c3c(c1O)-c1cc(O)c(O)cc1CC3[N+](C)(C)CC2 (racemic)
inhibition of growth at 175 µM (Pseudomonas aeruginosa [5]): 59%
growth inhibition (GI) (Staphylococcus aureus): inactive
